Reference: ChEMBL document CHEMBL3774372, “Design, physico-chemical properties and biological evaluation of some new N-[(phenoxy)alkyl]- and N-{2-[2-(phenoxy)ethoxy]ethyl}aminoalkanols as anticonvulsant agents” (Bioorg Med Chem, 2016)
The source made the active and inactive calls. The rule behind the calls is not given here.

What was measured:
Rattus norvegicus [1] = test: Anticonvulsant activity in rat assessed as protection against maximal electric shock-induced seizures at 30 mg/kg, po measured after 4 hrs; assay type: functional, organism-based
Procedure, shortened: (§1)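 Rats dosed ip or orally as 0.5% methylcellulose suspension; maximal electroshock at listed time. Protection = abolition of hindlimb tonic extension; 4 rats per group, scored protected/tested.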

Mus musculus [2] = test: Anticonvulsant activity in mouse assessed as protection against 6 Hz psychomotor seizure at 20 mg/kg, ip after 0.5 hrs; assay type: functional, organism-based
Procedure, shortened: (§2)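 Suspension in 0.5% methylcellulose given ip to mice; corneal stimulation with 0.2 ms monopolar rectangular pulses at 6 Hz for 3 s from a constant current device, mice restrained then released to observation cage. Protected if normal exploratory behaviour resumed within 10 s of stimulation. Scored as protected/tested, 4 mice per group.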

Mus musculus [3] = test: Anticonvulsant activity in mouse assessed as protection against 6 Hz psychomotor seizure at 40 mg/kg, ip after 0.5 hrs; assay type: functional, organism-based; procedure, shortened: as §2
Mus musculus [4] = test: Anticonvulsant activity in mouse assessed as protection against maximal electric shock-induced seizures at 10 mg/kg, ip measured after 0.5 hrs; assay type: functional, organism-based
Procedure, shortened: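 Mice dosed ip with suspension in 0.5% methylcellulose; maximal electroshock applied at the listed time after dosing. Protection = abolition of hindlimb tonic extension component of seizure; reported as animals protected/animals tested.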

Rattus norvegicus [5] = test: Anticonvulsant activity in rat assessed as protection against maximal electric shock-induced seizures at 30 mg/kg, ip measured after 2 hrs; assay type: functional, organism-based; procedure, shortened: as §1
Rattus norvegicus [6] = test: Anticonvulsant activity in rat assessed as protection against maximal electric shock-induced seizures at 30 mg/kg, ip measured after 4 hrs; assay type: functional, organism-based; procedure, shortened: as §1
[7] = Ratio of drug level in brain to plasma in CD1 mouse at 1 mg/kg, iv administered as single dose measured after 60 mins by LC/ESI-MS/MS analysis; assay type: ADME, organism-based; details: brain and plasma, read-out: BPR
Mus musculus [8] = test: Analgesic activity in mouse assessed as reduction in AUC of formalin-induced licking time during inflammatory phase at 13 mg/kg, ip relative to control; assay type: functional
Procedure, shortened: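 Formalin injected into a mouse hindlimb; total licking time taken as pain intensity. Compound given ip at 13 mg/kg as a suspension in 0.5% methylcellulose; vehicle-only animals served as controls.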

Vibrio harveyi = test: Mutagenicity in Vibrio harveyi BB7 assessed as number of colonies after 48 hrs (reference value: 13 to 14 no_unit); assay type: ADME, organism-based; details: in vivo
Procedure, shortened: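 Vibrio harveyi mutagenicity test: test compound was added to exponentially growing cultures (A600 = 0.1, 30 °C) and grown to OD600 0.3–0.4. Then 5 × 10^6 cells were plated on BOSS agar with neomycin (final 100 µg/mL) and incubated 48 h at 30 °C. Neomycin-resistant colonies were counted. Triplicate; controls were water, DMSO and NQNO 40 ng/mL.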

Mus musculus [9] = test: AUC (0 to infinity) in CD1 mouse plasma at 1 mg/kg, iv measured up to 240 mins by LC/ESI-MS/MS analysis; assay type: ADME, organism-based; design: dose 1 mg/kg, time infinity, route intravenous; details: in vivo, 4 h
Mus musculus [10] = test: AUC (0 to infinity) in CD1 mouse plasma at 12.92 mg/kg, ip measured up to 240 mins by LC/ESI-MS/MS analysis; assay type: ADME, organism-based; design: dose 12.92 mg/kg, route intraperitoneal, time infinity; details: in vivo, 4 h
Mus musculus [11] = test: AUMC (0 to infinity) in CD1 mouse plasma at 12.92 mg/kg, ip measured up to 240 mins by LC/ESI-MS/MS analysis; assay type: ADME, organism-based; details: in vivo, 4 h
[12] = Cmax in CD1 mouse brain at 12.92 mg/kg, ip measured up to 240 mins by LC/ESI-MS/MS analysis; assay type: ADME, organism-based; design: dose 12.92 mg/kg, route intraperitoneal
[13] = Ratio of drug level in brain to plasma in CD1 mouse at 12.92 mg/kg, ip administered as single dose measured after 15 mins by LC/ESI-MS/MS analysis; assay type: ADME, organism-based; details: brain and plasma, read-out: BPR
Rattus norvegicus [14] = test: Anticonvulsant activity in pilocarpine-induced status epilepticus Sprague-Dawley rat model at 100 mg/kg, ip after 0.5 hrs during post stage 3 seizure; assay type: functional, organism-based
Procedure, shortened: (§3)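 Rats given pilocarpine 50 mg/kg ip and observed to first convulsive seizure (Racine stage 3–5, time zero); test drug then given ip in 0.5% methylcellulose. Efficacy = halting further stage 3–5 convulsive seizures; scored protected/tested, time after first stage 3 seizure.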

Rattus norvegicus [15] = test: Anticonvulsant activity in pilocarpine-induced status epilepticus Sprague-Dawley rat model at 100 mg/kg, ip after 2 hrs during post stage 3 seizure; assay type: functional, organism-based; procedure, shortened: as §3
[16] = molecular target: Neuropeptide Y receptor type 2 (Homo sapiens) (UniProt P49146); test: Displacement of [125I]peptide YY from neuropeptide Y2 receptor in human KAN-TS cells at 10^-5 M; assay type: cell-based
Neuropeptide Y receptor type 2 (Homo sapiens), sequence (P49146 whole entry): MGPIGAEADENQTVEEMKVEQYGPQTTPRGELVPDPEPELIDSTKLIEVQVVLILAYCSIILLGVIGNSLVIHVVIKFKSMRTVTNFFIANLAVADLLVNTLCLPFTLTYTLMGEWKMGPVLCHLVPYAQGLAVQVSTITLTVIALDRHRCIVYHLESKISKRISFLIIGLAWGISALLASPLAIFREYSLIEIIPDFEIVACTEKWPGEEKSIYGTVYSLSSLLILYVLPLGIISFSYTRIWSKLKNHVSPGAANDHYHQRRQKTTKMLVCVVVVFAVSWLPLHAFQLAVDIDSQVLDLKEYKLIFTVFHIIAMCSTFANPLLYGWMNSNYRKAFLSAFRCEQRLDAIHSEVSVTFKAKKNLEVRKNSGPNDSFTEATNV
Procedure, shortened: (§4)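 Radioligand binding screen run at a single test concentration of 10^-5 M. Each target used its stated receptor source (human recombinant CHO or HEK-293 cells, endogenous cell lines, or rat tissue membranes) with the listed radioligand.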

[17] = molecular target: Neurotensin receptor type 1 (Homo sapiens) (UniProt P30989); test: Displacement of [125I]Tyr3-neurotensin from human recombinant NT1 receptor expressed in CHO cells at 10^-5 M; assay type: cell-based; procedure, shortened: as §4
Neurotensin receptor type 1 (Homo sapiens), sequence (P30989 whole entry): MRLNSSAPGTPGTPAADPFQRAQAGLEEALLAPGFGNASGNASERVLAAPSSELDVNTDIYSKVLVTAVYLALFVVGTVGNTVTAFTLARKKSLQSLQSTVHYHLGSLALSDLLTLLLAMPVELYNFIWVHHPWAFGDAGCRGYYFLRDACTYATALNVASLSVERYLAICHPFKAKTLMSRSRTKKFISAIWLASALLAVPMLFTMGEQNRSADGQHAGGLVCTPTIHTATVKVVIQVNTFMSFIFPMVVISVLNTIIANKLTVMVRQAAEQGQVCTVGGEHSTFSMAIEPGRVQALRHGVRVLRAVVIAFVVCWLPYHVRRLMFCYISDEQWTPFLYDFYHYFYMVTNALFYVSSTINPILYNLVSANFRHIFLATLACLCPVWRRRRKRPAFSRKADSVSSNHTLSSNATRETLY

For `Cc1cccc(C)c1OCCOCCN[C@@H](C)CO`, which Activity (Rattus norvegicus [1]) is on record?
The Activity was “inactive”.

What about the Activity (Mus musculus [2]) of the same molecule?
The Activity was “inactive”.

And the Activity (Mus musculus [3])?
Its Activity is “Active”.

What about the Activity (Mus musculus [4]) of the same molecule?
The Activity was “inactive”.

What about the Activity (Rattus norvegicus [5]) of the same molecule?
Its Activity is “inactive”.

And the Activity (Rattus norvegicus [6])?
Its Activity is “inactive”.

Which Kp at 1 h [7] does the source give for `Cc1cccc(C)c1OCCOCCN[C@H](C)CO.Cl` here?
The Kp at 1 h was 3.58.

And the inhibition in vivo at 13 mg/kg (Mus musculus [8])?
The inhibition in vivo at 13 mg/kg was 81.1%.

And the Activity (Vibrio harveyi)?
Its Activity is 20.

What about the AUC (Mus musculus [9]) of the same molecule?
The AUC was 1.03 µg·h/mL.

And the AUC (Mus musculus [10])?
The AUC was 0.903 µg·h/mL.

What about the AUMC (Mus musculus [11]) of the same molecule?
Its AUMC is 1280 ng·h²/mL.

And the Cmax [12]?
The Cmax was 2.36 µg/mL.

And the Kp at […] [13]?
The Kp at […] was 2.55.

What does the source list for `Cc1cccc(C)c1OCCOCCN[C@H](C)CO`?
Activity (Rattus norvegicus [14]): inactive; Activity (Rattus norvegicus [15]): inactive; inhibition [16]: -5.1%; inhibition [17]: -4.2%
